In ChEMBL document CHEMBL3351962, “Discovery of 1H-indole-2-carboxamides as novel inhibitors of the androgen receptor binding function 3 (BF3)” (J Med Chem, 2014):
Activity calls are given as the source filed them. No cut-off for these calls is given here.

Columns and labels:
MR49F = assay: Antiproliferative activity against enzalutamide-resistant human MR49F cells at 10 uM after 4 days by MTS assay; format: functional, cell-based
[1] = biological target: T1, Androgen receptor (Homo sapiens) (UniProt P10275); assay: Inhibition of androgen receptor binding function 3 in eGFP-expressing human LNCAP cells containing androgen-responsive probasin-derived promoter assessed as reduction in androgen receptor transcriptional activity at 3 uM after 3 days; format: cell-based
T1 sequence (whole entry): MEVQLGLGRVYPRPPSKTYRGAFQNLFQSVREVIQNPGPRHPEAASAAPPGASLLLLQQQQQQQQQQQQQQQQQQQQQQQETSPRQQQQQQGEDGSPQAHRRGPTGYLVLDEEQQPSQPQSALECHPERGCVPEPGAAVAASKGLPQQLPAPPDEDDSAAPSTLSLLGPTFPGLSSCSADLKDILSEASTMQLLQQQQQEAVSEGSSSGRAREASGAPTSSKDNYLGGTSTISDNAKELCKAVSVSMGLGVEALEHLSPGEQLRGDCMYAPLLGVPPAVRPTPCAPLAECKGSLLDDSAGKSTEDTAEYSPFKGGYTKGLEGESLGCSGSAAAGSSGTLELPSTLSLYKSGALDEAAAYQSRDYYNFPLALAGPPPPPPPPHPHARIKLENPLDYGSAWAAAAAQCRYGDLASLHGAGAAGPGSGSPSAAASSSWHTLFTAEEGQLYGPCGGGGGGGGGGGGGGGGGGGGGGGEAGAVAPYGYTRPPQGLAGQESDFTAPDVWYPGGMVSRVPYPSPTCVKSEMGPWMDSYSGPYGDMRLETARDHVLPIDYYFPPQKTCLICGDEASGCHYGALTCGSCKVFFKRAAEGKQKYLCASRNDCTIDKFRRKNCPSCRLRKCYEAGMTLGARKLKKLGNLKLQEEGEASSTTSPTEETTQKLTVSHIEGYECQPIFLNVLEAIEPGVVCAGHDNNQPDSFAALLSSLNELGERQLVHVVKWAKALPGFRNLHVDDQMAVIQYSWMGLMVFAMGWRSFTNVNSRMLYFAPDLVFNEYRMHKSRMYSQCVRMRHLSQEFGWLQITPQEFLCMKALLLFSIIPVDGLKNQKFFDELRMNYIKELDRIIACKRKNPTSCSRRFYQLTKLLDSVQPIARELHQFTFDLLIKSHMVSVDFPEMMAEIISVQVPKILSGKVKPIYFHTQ

Androgen receptor [2] = biological target: T2, Androgen receptor (Homo sapiens, UniProt P10275); assay: Inhibition of androgen receptor binding function 3 in human LNCAP cells containing androgen-responsive probasin-derived promoter assessed as reduction in PSA expression after 3 days by […] assay; format: cell-based
T2 sequence (P10275 whole entry): T1 sequence (whole entry)
Outline: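 PSA levels measured in LNCaP cells across a dose range (0−6.25 μM in dose-response curve); IC50 from the dose-dependent decrease of PSA.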

[3] = biological target: T1, Androgen receptor (Homo sapiens); assay: Displacement of androgen from androgen binding site of androgen receptor (unknown origin)
[4] = biological target: T1, Androgen receptor (Homo sapiens); assay: Displacement of SRC2 peptide from activation function 2 domain of androgen receptor (unknown origin)
Androgen receptor [5] = biological target: T2, Androgen receptor; assay: Inhibition of androgen receptor binding function 3 in eGFP-expressing human LNCAP cells containing androgen-responsive probasin-derived promoter assessed as reduction in androgen receptor transcriptional activity after 3 days; format: cell-based
Outline: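 eGFP reporter of AR transcriptional activity in LNCaP cells; concentration titration (0−12.5 μM in dose-response); mean of two independent experiments in triplicate (n = 6), SEM; IC50 by fitting log inhibitor concentration vs % activation.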

Androgen receptor [6] = biological target: T2, Androgen receptor
[7] = biological target: T1, Androgen receptor (Homo sapiens); assay: Direct reversible binding affinity to super-streptavidin bound biotinylated androgen receptor ligand binding domain (unknown origin) expressed in Escherichia coli BL21 by bio-layer Interferometry assay
Outline: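 Biolayer interferometry of direct, reversible binding to AR LBD; dose-response with compound at 0−50 μM or 0−100 μM.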

LNCaP = assay: Antiproliferative activity against human LNCAP cells after 4 days by MTS assay; format: functional, cell-based; conditions: 96 h
Outline: (§1)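 MTS viability assay in LNCaP (androgen-stimulated), enzalutamide-resistant MR49F (LNCaP-derived) and androgen-independent PC3 cells; compounds added in serial concentrations, viability read after 4 days of incubation; IC50 from dose-response curves.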

PC-3 = assay: Antiproliferative activity against androgen receptor-independent human PC3 cells after 4 days by MTS assay; format: functional, cell-based; outline: as §1
[8] = Antiproliferative activity against enzalutamide-resistant human MR49F cells after 4 days by MTS assay; format: functional, cell-based; conditions: 96 h; outline: as §1
[9] = Solubility of the compound at high drug level; format: physicochemical

Structure (SMILES) | inhibition [1] [%] | IC50 (Androgen receptor [2]) [nM] | inhibition [3] | inhibition [4] | IC50 (Androgen receptor [5]) [nM] | IC50 (Androgen receptor [6]) [nM] | Activity [7] | IC50 (LNCaP) [nM] | solubility [9] | inhibition (MR49F) | inhibition (PC-3) | IC50 [8] [nM]
CNC(=O)c1ccc(N2C(=S)N(c3ccc(C#N)c(C(F)(F)F)c3)C(=O)C2(C)C)cc1F |  |  |  |  |  |  |  |  |  | inactive |  | 
CC(C)N(Cc1ccco1)C(=O)c1cc2cc(C(F)(F)F)ccc2[nH]1 | > 50 | 5290 | inactive | inactive | 5200 |  |  |  |  |  |  | 
CN(Cc1cccs1)C(=O)c1cc2ccc(F)cc2[nH]1 | > 50 | 5450 | inactive | inactive | 3380 |  |  |  |  |  |  | 
Cc1ccc2cc(C(=O)N(Cc3ccco3)C(C)C)[nH]c2c1 | > 50 | 850 | inactive | inactive | 1020 |  |  |  |  |  |  | 
Cc1ccc(CN(C(=O)c2cc3cc(F)ccc3[nH]2)C(C)C)o1 | > 50 | 1380 | inactive | inactive | 1100 |  |  |  |  |  |  | 
COCCN(Cc1ccco1)C(=O)c1cc2cc(F)ccc2[nH]1 | > 50 | 6620 | inactive | inactive | 6470 |  |  |  |  |  |  | 
CC(C)N(Cc1ccco1)C(=O)c1cc2cc(F)ccc2[nH]1 | > 50 | 500 | inactive | inactive | 600 |  |  |  | Insoluble |  |  | 
CN(Cc1ccc(Br)o1)C(=O)c1cc2ccc(F)cc2[nH]1 | > 50 | 8090 | inactive | inactive | 15700 |  |  |  |  |  |  | 
N#CCCN(Cc1ccccc1)C(=O)c1cc2ccccc2[nH]1 | > 50 | 4580 | inactive | inactive | 7510 |  |  |  |  |  |  | 

More lines, main results first:

inhibition [1] [%] | IC50 (Androgen receptor [2]) [nM] | inhibition [3] | inhibition [4] | IC50 (Androgen receptor [5]) [nM] | IC50 (Androgen receptor [6]) [nM] | Activity [7] | IC50 (LNCaP) [nM] | solubility [9] | Structure (SMILES) | inhibition (MR49F) | inhibition (PC-3) | IC50 [8] [nM]
> 50 | 840 | inactive | inactive | 700 | 2180 | Active | 550 |  | Cc1ccc(CN(C(=O)c2cc3ccc(F)cc3[nH]2)C(C)C)o1 |  | inactive | 1310
> 50 | 5480 | inactive | inactive | 4040 |  |  |  |  | O=C(c1cc2ccc(F)cc2[nH]1)N(Cc1ccco1)Cc1ccco1 |  |  | 
> 50 | 1770 | inactive | inactive | 2670 |  |  |  |  | Cc1ccc2[nH]c(C(=O)N(Cc3ccc(C)o3)C(C)C)cc2c1 |  |  | 
> 50 | 1650 | inactive | inactive | 2890 |  |  |  |  | Cc1ccc2cc(C(=O)N(Cc3ccc(C)o3)C(C)C)[nH]c2c1 |  |  | 
> 50 | 6560 | inactive | inactive | 9440 |  |  |  |  | Cc1ccc(CN(C)C(=O)c2cc3cc(F)ccc3[nH]2)o1 |  |  | 
> 50 | 1200 | inactive | inactive | 1300 |  |  |  |  | Cc1ccc2[nH]c(C(=O)N(Cc3ccco3)C(C)C)cc2c1 |  |  | 
> 50 | 3420 | inactive | inactive | 3320 |  | Dose-dependent effect |  |  | Cc1ccc(CN(C(=O)c2cc3ccccc3[nH]2)C(C)C)o1 |  |  | 
> 50 | 530 | inactive | inactive | 430 |  |  |  | Insoluble | CC(C)N(Cc1ccco1)C(=O)c1cc2ccc(F)cc2[nH]1 |  |  | 
> 50 | 3060 | inactive | inactive | 3530 |  |  |  |  | CN(Cc1ccc(Br)s1)C(=O)c1cc2ccc(F)cc2[nH]1 |  |  | 
> 50 | 1200 | inactive | inactive | 1000 |  |  |  |  | Cc1ccc(CN(C(=O)c2cc3cccc(F)c3[nH]2)C(C)C)o1 |  |  | 
